The record followed here is ChEMBL document CHEMBL4371052, “Diarylcarbonates are a new class of deubiquitinating enzyme inhibitor” (Bioorg Med Chem Lett, 2019).

Calls of active or inactive are those of the source. No cut-off for these calls is given here.

Assay [1] concerns the target Ubiquitin carboxyl-terminal hydrolase 7 (Homo sapiens) (UniProt Q93009). Put plainly: Inhibition of recombinant His6-tagged USP7 catalytic domain (unknown origin) using Ub-AMC as substrate by fluorescence assay. The conditions noted are these: TDE = time-dependent effect.
For assay [2], the target named is T1, Ubiquitin carboxyl-terminal hydrolase 8 (Homo sapiens) (UniProt P40818).
T1 sequence (whole entry): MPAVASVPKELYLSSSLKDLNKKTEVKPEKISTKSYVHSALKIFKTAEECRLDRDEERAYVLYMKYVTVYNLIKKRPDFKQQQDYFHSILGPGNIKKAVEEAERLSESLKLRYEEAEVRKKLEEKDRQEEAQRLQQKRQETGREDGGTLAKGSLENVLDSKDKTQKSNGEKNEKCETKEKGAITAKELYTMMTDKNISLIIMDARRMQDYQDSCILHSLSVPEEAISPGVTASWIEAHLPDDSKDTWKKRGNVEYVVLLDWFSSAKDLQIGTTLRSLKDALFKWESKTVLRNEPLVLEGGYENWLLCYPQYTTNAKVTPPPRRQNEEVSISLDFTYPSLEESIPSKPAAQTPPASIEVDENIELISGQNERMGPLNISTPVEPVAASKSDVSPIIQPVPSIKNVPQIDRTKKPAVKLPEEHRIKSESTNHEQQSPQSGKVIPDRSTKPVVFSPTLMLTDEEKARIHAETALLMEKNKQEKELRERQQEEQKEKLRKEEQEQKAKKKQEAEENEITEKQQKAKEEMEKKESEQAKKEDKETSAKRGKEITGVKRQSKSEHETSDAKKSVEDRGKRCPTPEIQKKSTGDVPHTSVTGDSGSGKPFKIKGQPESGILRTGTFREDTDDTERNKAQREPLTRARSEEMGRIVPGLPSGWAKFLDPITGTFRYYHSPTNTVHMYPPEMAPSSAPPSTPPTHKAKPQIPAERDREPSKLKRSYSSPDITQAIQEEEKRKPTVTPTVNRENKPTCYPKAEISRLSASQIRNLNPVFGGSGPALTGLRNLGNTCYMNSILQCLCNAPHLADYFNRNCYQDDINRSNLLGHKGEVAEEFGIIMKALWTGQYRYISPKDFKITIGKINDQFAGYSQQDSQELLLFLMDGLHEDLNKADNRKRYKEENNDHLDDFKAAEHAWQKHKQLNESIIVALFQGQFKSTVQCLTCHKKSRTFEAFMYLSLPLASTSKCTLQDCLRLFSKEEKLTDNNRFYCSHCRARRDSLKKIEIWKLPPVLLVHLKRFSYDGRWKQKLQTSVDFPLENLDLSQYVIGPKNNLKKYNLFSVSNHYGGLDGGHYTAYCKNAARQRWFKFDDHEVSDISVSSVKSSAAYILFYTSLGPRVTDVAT
Put plainly: Inhibition of USP8 in HEK293T cell lysates at 25 uM using HA-tagged vinyl-sulfone as substrate measured after 2 to 30 mins by Western blot analysis. Type of assay: subcellular. The settings on record: Lysate. In outline: (§1)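 HEK 293T lysate (1.5 mg/ml) given compound (25 μM) or DMSO at the same time as HA-Ub-VS (1.5 μM). Aliquots withdrawn over time were run on SDS-PAGE and immunoblotted for HA.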

For assay [3], the target named is Ubiquitin carboxyl-terminal hydrolase 28 (Homo sapiens) (UniProt Q96RU2). Nature of the assay: Inhibition of USP28 in HEK293T cell lysates at 25 uM using HA-tagged vinyl-sulfone as substrate measured after 2 to 30 mins by Western blot analysis. The settings on record: Lysate. Type of assay: subcellular. In outline:
as §1

Assay [4] deals with T2, Ubiquitin carboxyl-terminal hydrolase isozyme L3 (Homo sapiens) (UniProt P15374).
T2 sequence (whole entry): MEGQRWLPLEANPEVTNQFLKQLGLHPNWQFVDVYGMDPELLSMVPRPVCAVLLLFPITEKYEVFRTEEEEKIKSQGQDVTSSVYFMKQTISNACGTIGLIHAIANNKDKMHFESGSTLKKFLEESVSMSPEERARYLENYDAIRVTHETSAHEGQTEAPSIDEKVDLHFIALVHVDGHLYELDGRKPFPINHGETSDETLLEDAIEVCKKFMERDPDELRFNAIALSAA
Nature of the assay: Inhibition of UCHL3 in HEK293T cell lysates at 25 uM using HA-tagged vinyl-sulfone as substrate measured after 2 to 30 mins by Western blot analysis. The settings on record: Lysate. The class given is subcellular. In outline:
as §1

Assay [5] addresses Ubiquitin carboxyl-terminal hydrolase 9X (Homo sapiens) (UniProt Q93008). Nature of the assay: Inhibition of recombinant His6-tagged USP9x catalytic domain (unknown origin) using Ub-AMC as substrate by fluorescence assay. The conditions noted are these: TDE = time-dependent effect.
For assay [6], the target named is T2, Ubiquitin carboxyl-terminal hydrolase isozyme L3 (Homo sapiens). Nature of the assay: Inhibition of UCHL3 in HEK293T cell lysates assessed as enzyme recovery at 250 uM using HA-tagged vinyl-sulfone as substrate […] followed by 10-fold dilution and subsequent substrate addition measured within 15 mins by Western blot analysis. Type of assay: subcellular. The settings on record: Lysate.

A further assay relates to K562. Nature of the assay: Cell cycle arrest in human K562 cells assessed as increase in accumulation at G1-phase after 24 hrs by propidium iodide staining based flow cytometry. Type of assay: functional. In outline: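 K562 cells exposed to compound for 24 h, then analysed for cell cycle by FACS. Sub-G1 cells were counted as apoptotic, with the G1 fraction reported separately.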

Assay [7] has as its target Ubiquitin carboxyl-terminal hydrolase 7 (Homo sapiens) (UniProt Q93009). Nature of the assay: Inhibition of USP7 in human MCF7 cells assessed as accumulation of K48-Ub protein at 50 uM after 4 hrs by Western blot analysis. Type of assay: cell-based. In outline:
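MCF7 cells exposed to 50 μM compound for 4 h. K48-linked ubiquitin chains were detected by immunoblot.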

The target of assay [8] is Ubiquitin carboxyl-terminal hydrolase 15 (Homo sapiens) (UniProt Q9Y4E8). Put plainly: Inhibition of USP15 in HEK293T cell lysates at 25 uM using HA-tagged vinyl-sulfone as substrate measured after 2 to 30 mins by Western blot analysis. Type of assay: subcellular. The settings on record: Lysate. A digest of the protocol: as §1
For assay [9], the target named is Ubiquitin carboxyl-terminal hydrolase isozyme L5 (Homo sapiens) (UniProt Q9Y5K5). Nature of the assay: Inhibition of UCHL5 in HEK293T cell lysates assessed as enzyme recovery at 250 uM using HA-tagged vinyl-sulfone as substrate preincubated for 40 mins followed by 10-fold dilution and subsequent substrate addition measured within 15 mins by Western blot analysis. The class given is subcellular. The conditions noted are these: Lysate.

In another assay the target is T3, Papain (Carica papaya) (UniProt P00784).
T3 sequence (whole entry): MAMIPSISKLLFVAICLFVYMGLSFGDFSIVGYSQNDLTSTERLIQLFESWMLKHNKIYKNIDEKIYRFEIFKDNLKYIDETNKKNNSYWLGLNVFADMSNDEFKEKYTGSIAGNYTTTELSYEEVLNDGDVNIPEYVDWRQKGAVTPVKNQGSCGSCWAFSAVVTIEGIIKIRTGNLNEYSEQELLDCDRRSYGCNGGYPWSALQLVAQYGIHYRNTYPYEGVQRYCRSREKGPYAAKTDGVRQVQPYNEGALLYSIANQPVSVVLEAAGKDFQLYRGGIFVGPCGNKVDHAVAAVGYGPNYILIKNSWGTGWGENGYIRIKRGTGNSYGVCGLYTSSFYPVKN
Put plainly: Inhibition of papaya papain at 100 uM using Z-Arg-AMC as substrate preincubated for 30 mins followed by substrate addition by fluorescence assay. In outline: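 Enzyme (papain or ficin) preincubated 30 min with inhibitor at 100 μM, then Z-Arg-AMC substrate added at 300 μM; AMC release followed.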

The target of assay [10] is Ubiquitin carboxyl-terminal hydrolase 28 (Homo sapiens) (UniProt Q96RU2). Put plainly: Inhibition of USP28 in HEK293T cell lysates at 25 uM using HA-tagged vinyl-sulfone as substrate preincubated for 19 to 60 mins followed by substrate addition and measured after 19 to 25 mins by Western blot analysis. Type of assay: subcellular. The settings on record: Lysate.
Chain of Ubiquitin carboxyl-terminal hydrolase 28 (Homo sapiens) (Q96RU2 whole entry): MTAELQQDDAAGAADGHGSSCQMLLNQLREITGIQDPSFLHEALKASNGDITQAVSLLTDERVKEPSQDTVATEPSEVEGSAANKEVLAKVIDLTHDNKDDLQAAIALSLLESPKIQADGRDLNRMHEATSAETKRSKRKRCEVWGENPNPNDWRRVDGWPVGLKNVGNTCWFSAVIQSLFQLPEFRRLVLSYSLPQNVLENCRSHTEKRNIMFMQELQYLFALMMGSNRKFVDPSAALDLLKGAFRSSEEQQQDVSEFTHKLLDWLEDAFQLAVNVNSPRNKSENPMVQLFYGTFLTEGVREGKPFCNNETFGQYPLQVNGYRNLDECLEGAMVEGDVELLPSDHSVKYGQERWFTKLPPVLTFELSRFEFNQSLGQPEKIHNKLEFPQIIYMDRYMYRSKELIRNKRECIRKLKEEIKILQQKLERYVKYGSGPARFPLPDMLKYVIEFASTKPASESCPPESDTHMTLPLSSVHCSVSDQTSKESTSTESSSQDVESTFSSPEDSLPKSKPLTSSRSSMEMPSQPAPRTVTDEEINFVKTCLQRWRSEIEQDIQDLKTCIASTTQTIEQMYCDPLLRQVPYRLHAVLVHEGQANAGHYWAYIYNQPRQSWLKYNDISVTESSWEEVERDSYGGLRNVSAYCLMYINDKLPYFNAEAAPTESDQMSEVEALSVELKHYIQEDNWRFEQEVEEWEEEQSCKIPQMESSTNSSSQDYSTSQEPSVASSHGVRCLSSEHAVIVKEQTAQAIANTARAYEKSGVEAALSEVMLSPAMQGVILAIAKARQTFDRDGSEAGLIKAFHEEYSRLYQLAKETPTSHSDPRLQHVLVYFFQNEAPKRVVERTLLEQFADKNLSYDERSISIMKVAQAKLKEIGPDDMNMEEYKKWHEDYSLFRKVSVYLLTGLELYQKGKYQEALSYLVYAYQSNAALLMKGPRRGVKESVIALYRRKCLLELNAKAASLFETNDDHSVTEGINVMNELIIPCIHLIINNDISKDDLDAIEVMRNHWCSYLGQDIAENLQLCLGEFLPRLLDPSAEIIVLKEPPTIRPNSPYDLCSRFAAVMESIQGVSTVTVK

Chain of Ubiquitin carboxyl-terminal hydrolase 7 (Homo sapiens) (Q93009 whole entry, looked up, the tested form may be a part): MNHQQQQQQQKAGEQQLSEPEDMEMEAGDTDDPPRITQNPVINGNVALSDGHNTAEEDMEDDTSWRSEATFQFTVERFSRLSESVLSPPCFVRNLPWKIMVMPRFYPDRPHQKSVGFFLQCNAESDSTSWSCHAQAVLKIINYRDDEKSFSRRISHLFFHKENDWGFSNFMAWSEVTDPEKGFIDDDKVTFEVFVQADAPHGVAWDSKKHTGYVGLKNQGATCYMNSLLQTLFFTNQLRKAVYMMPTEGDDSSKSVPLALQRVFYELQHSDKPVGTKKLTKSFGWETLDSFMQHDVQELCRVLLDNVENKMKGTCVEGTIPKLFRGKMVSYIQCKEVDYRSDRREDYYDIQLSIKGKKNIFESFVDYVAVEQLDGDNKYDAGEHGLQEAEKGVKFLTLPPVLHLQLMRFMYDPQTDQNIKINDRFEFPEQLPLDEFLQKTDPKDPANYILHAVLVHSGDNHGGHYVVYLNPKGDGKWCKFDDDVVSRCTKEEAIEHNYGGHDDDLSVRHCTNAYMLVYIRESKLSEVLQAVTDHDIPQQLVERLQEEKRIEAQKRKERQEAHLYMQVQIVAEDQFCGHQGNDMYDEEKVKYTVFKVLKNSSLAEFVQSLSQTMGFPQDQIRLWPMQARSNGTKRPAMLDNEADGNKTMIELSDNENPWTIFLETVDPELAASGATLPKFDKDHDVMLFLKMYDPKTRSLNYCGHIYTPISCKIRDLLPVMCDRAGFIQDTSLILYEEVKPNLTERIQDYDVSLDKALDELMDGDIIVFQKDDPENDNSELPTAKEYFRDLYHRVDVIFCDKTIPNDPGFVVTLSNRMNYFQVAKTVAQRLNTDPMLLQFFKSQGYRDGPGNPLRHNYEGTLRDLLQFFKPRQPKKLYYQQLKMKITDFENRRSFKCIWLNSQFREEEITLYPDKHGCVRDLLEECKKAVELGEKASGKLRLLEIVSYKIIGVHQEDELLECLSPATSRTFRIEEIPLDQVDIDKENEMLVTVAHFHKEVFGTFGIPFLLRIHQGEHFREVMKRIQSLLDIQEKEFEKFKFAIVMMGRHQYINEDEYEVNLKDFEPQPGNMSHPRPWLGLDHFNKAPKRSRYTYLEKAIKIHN
Chain of Ubiquitin carboxyl-terminal hydrolase 15 (Homo sapiens) (Q9Y4E8 whole entry): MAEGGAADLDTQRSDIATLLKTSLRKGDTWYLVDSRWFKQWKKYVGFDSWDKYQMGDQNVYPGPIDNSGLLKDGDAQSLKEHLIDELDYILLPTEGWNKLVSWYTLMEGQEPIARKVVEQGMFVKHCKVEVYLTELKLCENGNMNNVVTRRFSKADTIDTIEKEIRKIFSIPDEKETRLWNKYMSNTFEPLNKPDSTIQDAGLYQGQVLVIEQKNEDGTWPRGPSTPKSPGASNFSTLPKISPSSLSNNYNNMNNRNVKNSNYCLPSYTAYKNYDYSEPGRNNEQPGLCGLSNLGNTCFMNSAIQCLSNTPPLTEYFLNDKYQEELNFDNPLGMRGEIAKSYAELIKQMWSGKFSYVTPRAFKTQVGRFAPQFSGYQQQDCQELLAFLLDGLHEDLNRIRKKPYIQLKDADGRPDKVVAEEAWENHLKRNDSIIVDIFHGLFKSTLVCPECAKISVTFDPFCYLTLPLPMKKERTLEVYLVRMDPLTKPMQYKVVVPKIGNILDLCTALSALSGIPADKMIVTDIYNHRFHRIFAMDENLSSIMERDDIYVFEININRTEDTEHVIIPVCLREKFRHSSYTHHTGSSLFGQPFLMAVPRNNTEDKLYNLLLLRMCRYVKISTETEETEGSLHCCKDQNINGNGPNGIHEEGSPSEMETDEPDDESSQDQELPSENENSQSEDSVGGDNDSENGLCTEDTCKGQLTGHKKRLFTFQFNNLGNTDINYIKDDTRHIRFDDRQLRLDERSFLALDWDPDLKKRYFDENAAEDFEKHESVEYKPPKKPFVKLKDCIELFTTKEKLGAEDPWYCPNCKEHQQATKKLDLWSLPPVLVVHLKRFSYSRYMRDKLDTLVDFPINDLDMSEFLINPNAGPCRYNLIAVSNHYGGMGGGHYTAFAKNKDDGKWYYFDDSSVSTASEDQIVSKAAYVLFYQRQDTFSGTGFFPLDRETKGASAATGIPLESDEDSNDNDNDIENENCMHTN
Chain of Ubiquitin carboxyl-terminal hydrolase isozyme L5 (Homo sapiens) (Q9Y5K5 whole entry): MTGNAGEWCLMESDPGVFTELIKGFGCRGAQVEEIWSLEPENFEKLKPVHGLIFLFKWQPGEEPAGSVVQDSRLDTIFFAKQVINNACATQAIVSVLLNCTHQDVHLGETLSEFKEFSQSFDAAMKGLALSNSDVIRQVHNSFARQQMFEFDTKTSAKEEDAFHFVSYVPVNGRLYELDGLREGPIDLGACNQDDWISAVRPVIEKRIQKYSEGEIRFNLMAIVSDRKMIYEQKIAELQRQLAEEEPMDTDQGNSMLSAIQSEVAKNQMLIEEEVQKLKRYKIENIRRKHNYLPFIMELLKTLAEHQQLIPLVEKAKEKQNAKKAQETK

Regarding `NCc1ccc(OC(=O)Oc2ccc3ccccc3c2)cc1`, the inhibition result in assay [1] and in assay [5] was “Tde” each time. Also, the inhibition result (in assay [2]; in assay [3]; in assay [4]; in assay [8]; at Papain (Carica papaya)) was “inactive” each time. For the same compound, the inhibition entry in assay [6], in assay [7], in assay [9] and in assay [10] was “Active” in each case. For the same compound, the Activity result in the assay with K562 is “Dose-dependent effect”.
